The record followed here is ChEMBL document CHEMBL3525942, “Disposition and metabolism of [14C]SB-649868, an orexin 1 and 2 receptor antagonist, in humans” (Drug Metab Dispos, 2011).

The subject of data set [1] is Plasma. Kind of data set: Drug level in human plasma assessed as radioactivity treated with [14C]SB-649868 at 30 mg, po single dose after 3 hrs by HPLC-MSn analysis. The arrangement: dosed compound name [14C]SB-649868. The following applies: in vivo. The data set is classed as ADME, organism-based. A digest of the protocol:
(§1)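 Plasma taken 3, 12, 24 and 48 h after one oral 30 mg [14C] dose, extracted, and run on radio-HPLC: C8 column, 45 mM ammonium acetate pH 3.8 and acetonitrile gradient, 1 ml/min. Fractions collected into scintillant plates and counted 5 min. Extraction recovery measured; data corrected when recovery was <85%. Values are % of plasma radioactivity, BQL 1%; n=7 at 3 and 12 h.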

In data set [2] the test system is Plasma. Description: Drug level in human plasma assessed as radioactivity treated with [14C]SB-649868 at 30 mg, po single dose after 12 hrs by HPLC-MSn analysis. The class given is ADME, organism-based. Further details: dosed compound name [14C]SB-649868. The conditions noted are these: in vivo. In outline:
as §1

The test system of data set [3] is Plasma. Description: Drug level in human plasma assessed as radioactivity treated with [14C]SB-649868 at 30 mg, po single dose after 24 hrs by HPLC-MSn analysis. The data set is classed as ADME, organism-based. Further details: dosed compound name [14C]SB-649868. The following applies: in vivo. A digest of the protocol: as §1
In data set [4] the test system is Plasma. Description: Drug level in human plasma assessed as radioactivity treated with [14C]SB-649868 at 30 mg, po single dose after 48 hrs by HPLC-MSn analysis. The following applies: in vivo. The arrangement: dosed compound name [14C]SB-649868. The data set is classed as ADME, organism-based. A digest of the protocol:
as §1

Data set [5] is described as follows: Terminal phase half life in human at 10 to 60 mg. The class given is ADME, organism-based. Further details: dosed compound name [14C]SB-649868. The following applies: in vivo, read-out: Compound recovery (converted).
A short description of data set [6]: Elimination half life in rat. The class given is ADME, organism-based. The arrangement: dosed compound name [14C]SB-649868. The conditions noted are these: in vivo, read-out: Compound recovery.
A short description of data set [7]: Elimination half life in dog. The data set is classed as ADME, organism-based, Canis lupus familiaris. Further details: dosed compound name [14C]SB-649868. The conditions noted are these: in vivo, read-out: Compound recovery.
In data set [8] the test system is Plasma. Description: Drug recovery in human plasma at 30, po single dose after 48 hrs by HPLC-MSn analysis. The class given is ADME, organism-based. The arrangement: dosed compound name [14C]SB-649868. A digest of the protocol: as §1
Data set [9] has as its system Plasma. Description: Drug recovery in human plasma at 30, po single dose after 3 hrs by HPLC-MSn analysis. The data set is classed as ADME, organism-based. The arrangement: dosed compound name [14C]SB-649868. A digest of the protocol:
as §1

Data set [10] concerns Homo sapiens. Description: AUC (0 to infinity) in human plasma treated with [14C]SB-649868 at 30 mg, po single dose. The data set is classed as ADME, organism-based. Further details: dosed compound name [14C]SB-649868. The following applies: in vivo. In outline: (§2)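 Eight healthy men given one oral 30 mg [14C] capsule. Plasma sampled 0.25–96 h. Parent measured in 50 µl plasma after acetonitrile precipitation with deuterated internal standard, by HPLC-MS/MS (positive-ion MRM). Calibration 5–5000 ng/ml, 1/x2 weighted. Noncompartmental analysis: t1/2 = ln2/λz, linear-up/log-down trapezoid AUC, CL/F = Dose/AUC0-inf.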

Data set [11] concerns Homo sapiens. Kind of data set: AUC (0 to t) in human plasma treated with [14C]SB-649868 at 30 mg, po single dose. The class given is ADME, organism-based. The arrangement: dosed compound name [14C]SB-649868. The conditions noted are these: in vivo. A digest of the protocol: as §2
Data set [12] concerns Homo sapiens. Kind of data set: Cmax in human plasma treated with [14C]SB-649868 at 30 mg, po single dose. Further details: dosed compound name [14C]SB-649868. The following applies: in vivo. The data set is classed as ADME, organism-based. In outline: as §2
In data set [13] the test system is Homo sapiens. Kind of data set: Tmax in human plasma treated with [14C]SB-649868 at 30 mg, po single dose. The class given is ADME, organism-based. The arrangement: dosed compound name [14C]SB-649868. The conditions noted are these: in vivo. A digest of the protocol: as §2
For data set [14], the system named is Homo sapiens. Kind of data set: Apparent half life in human plasma treated with [14C]SB-649868 at 30 mg, po single dose. The class given is ADME, organism-based. Further details: dosed compound name [14C]SB-649868. The following applies: in vivo. A digest of the protocol:
as §2

For data set [15], the system named is Homo sapiens. Description: Apparent oral clearance in human plasma treated with [14C]SB-649868 at 30 mg, po single dose. The following applies: in vivo. The arrangement: dosed compound name [14C]SB-649868. The data set is classed as ADME, organism-based. A digest of the protocol:
as §2

Data set [16] is described as follows: Drug level in human feces treated with [14C]SB-649868 at 30 mg, po single dose by HPLC-MSn analysis. The conditions noted are these: in vivo.
A short description of data set [17]: Drug level in human urine treated with [14C]SB-649868 at 30 mg, po single dose after 0 to 72 hrs by HPLC-MSn analysis. The following applies: in vivo, 0-72 h.

On to `Cc1nc(C(=O)N2CCCC[C@H]2CNC(=O)c2cccc3occc23)c(-c2ccc(F)cc2)s1` [SB-649868], for which the Compound recovery in data set [1] is given as 67.7%; in [2], 33.2%; in [3], 9.8%; in [4], less than 1; in [8] it was 34%; in [9], 97%. Also, the Compound recovery in data set [10] came out at 8300 ng·h/mL; in [11], 8200 ng·h/mL; in data set [12], 1.2 µg/mL; in data set [13], 4 h; in [14], 4.8 h; in data set [15], 3610 mL/h. Further, the Compound recovery entry in [16] and in [17] was “Below quantification limit” throughout. The half-life was 2.2 h in data set [5], less than 1 h in data set [6] and less than 1 h in data set [7].
In the case of `Cc1nc(C(=O)N[C@@H](CCCC(=O)O)CNC(=O)c2cccc3occc23)c(-c2ccc(F)cc2)s1`, the Compound recovery in [16] is recorded as 1.1%; in data set [17], “Below quantification limit”.
Regarding `Cc1nc(C(=O)N2CCCC[C@H]2CNC(=O)c2cccc(O)c2CC(=O)O)c(-c2ccc(F)cc2)s1`, the Compound recovery in data set [1] is listed as less than 1; in data set [2] it was 6.7%; in data set [3], 4.2%; in data set [4] it was less than 1; in data set [16], 10.3%; in data set [17], 1.5%.
For the molecule `Cc1nc(C(=O)N2CCCC[C@H]2Cn2ccc3c(O)cccc3c2=O)c(-c2ccc(F)cc2)s1`, the Compound recovery is given as 0.7% in data set [16] and “Below quantification limit” in data set [17].
